Laboratory results: article PMC7522377 (International Journal of Pharmaceutics: X, 2020)
Where a name gives a salt, the structure may show the parent alone.

Tests used:
MiaPaCa-2 cells [1] = assay: Cytotoxicity in 2D culture, Alamar blue assay; type: cell-based; details: Homo sapiens, MIA PaCa-2, 48 h, read-out: IC50 μM (2D MiaPaCa-2 culture)
Outline: (§1)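 Cells in DMEM (high glucose, 10% FBS, 1% PenStrep) were seeded at 1 × 10³/well and kept at 37 °C, 5% CO2. At 70–75% confluence they were treated for 48 h in triplicate per concentration; GemHCl ran 5–60 μM, diluted from a PBS stock into medium. Viability: 0.05% resazurin added for 4 h, fluorescence read at ex 560/580, em 590/610 nm; percent viable cells calculated; n = 3.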

MiaPaCa-2 cells [2] = assay: Cytotoxicity in 3D spheroid culture, Alamar blue assay; type: cell-based; details: Homo sapiens, MIA PaCa-2, 48 h, read-out: IC50 μM (3D MiaPaCa-2 culture)
Outline: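 MiaPaCa-2 cells were seeded at 3.0 × 10⁴/well in spheroid-forming plates and grown 72 h to form spheroids. Half the medium was then replaced with drug in growth medium for 48 h at 37 °C, 5% CO2. Resazurin (0.05%) was added for 4 h, and fluorescence was read at ex 560/580, em 590/610 nm to give percent viability.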

PPCL-46 cells [3] = assay: Cytotoxicity in 2D culture, Alamar blue assay; type: cell-based; details: Homo sapiens, 48 h, read-out: IC50 μM (2D PPCL-46 culture), 48 h treatment, mean ± SEM, n = 3
Outline: as §1

PPCL-46 cells [4] = assay: Cytotoxicity and spheroid integrity in 3D spheroid culture, Alamar blue assay; type: cell-based, human
[5] = Pharmacokinetic study after single intravenous bolus; type: in vivo; details: mice, iv bolus 30 mg/kg Gem equivalent, one-compartment model
Outline: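 Normal healthy mice were grouped as control, gemcitabine hydrochloride, or test compound. Each received a single intravenous bolus of 30 mg/kg gemcitabine equivalent; controls got 0.9% NaCl saline. Gemcitabine was measured in blood and tissue supernatants by peak area. Recovery was checked against control supernatants spiked with 0.5 μg/mL gemcitabine. Groups were compared by t-test.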

[6] = Acute toxicity: liver enzymes activity; type: in vivo, mice; details: serum
Outline: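 Blood was drawn 24 h after one IV dose of 30 mg/kg gemcitabine equivalent; controls were untreated. Serum was spun at 3500 rpm for 6 min, serially diluted, and run in triplicate in kit enzyme/substrate mixes at 37 °C. AST: glutamate standard, 450 nm. ALT: pyruvate standard, 595 nm. Activity = product formed × dilution / (reaction time × sample volume).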

liver and kidney tissues = assay: Acute toxicity: histology; type: in vivo, mice; details: 30 mg/kg Gem equivalent, single iv bolus, H&E staining
Outline: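 Normal healthy mice got one IV bolus of test compound or GemHCl at 30 mg/kg gemcitabine equivalent; controls got none. Liver and kidneys were rinsed in PBS and fixed in 10% neutral buffered formalin for 48 h at room temperature. Tissue was paraffin-embedded, cut at 5 μm, H&E-stained and examined by light microscopy at 20×.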

EGFR = assay: Immunohistochemical staining of PDX tumor sections; type: in vivo, human; details: PDX tumor tissue of treated mice
Outline: (§2)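 PDX tumours from treated mice were excised, PBS-washed, fixed 24 h in 10% buffered formalin and moved to 70% ethanol. Sections were immunostained for the target protein, dehydrated, coverslipped and scanned as whole slides at 40×. Staining was scored on the IHC scale (0, 1+, etc.).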

HER2 = assay: Immunohistochemical staining of PDX tumor sections; type: in vivo, human; details: PDX tumor tissue of treated mice
Outline: as §2

VEGF receptor = assay: Immunohistochemical staining of PDX tumor sections; type: in vivo, human; details: PDX tumor tissue of treated mice
Outline: as §2

[7] = 24 h after 30 mg/kg Gem equivalent iv, mean ± SD, n = 3

Structure (SMILES): Nc1ccn([C@@H]2O[C@H](CO)[C@@H](O)C2(F)F)c(=O)n1 [GemHCl, Gemcitabine Hydrochloride]
- IC50 (MiaPaCa-2 cells [1]): 45.7 ± 1.4 µM
- IC50 (MiaPaCa-2 cells [2]): 55.8 ± 1.2 µM
- IC50 (PPCL-46 cells [3]): 75.5 ± 1.9 µM
- IC50 (PPCL-46 cells [4]; Homo sapiens, 48 h, read-out: IC50 μM (3D PPCL-46 culture)): 95.2 ± 1.4 µM
- PPCL-46 spheroidal integrity after treatment (PPCL-46 cells [4]; varying concentrations, images of spheroids): smaller surface spheroidal area with less non-spheroidal shapes
- AUC (0-t) [5]: 28200 ± 4300 ng·h/mL
- Vss (volume of distribution at steady state) [5]: 21.7 ± 3.6 μg/(μg/mL)
- AST level compared with control group ([6]; 30 mg/kg Gem equivalent): no statistically significant elevation
- ALT [6, 7]: 232 ± 28 mUnits/mL
- AST [6, 7]: 85 ± 9 mUnits/mL
- histopathological examination of kidney and liver compared to control (liver and kidney tissues): no significant morphological changes
- EGFR expression (IHC score) (EGFR): IHC 1+
- HER2 expression (IHC score) (HER2): IHC 2+
- VEGF receptor expression (IHC score) (VEGF receptor): IHC 3+
